{
  "source": "paper PMC3498827",
  "about": "(The Biochemical journal, 2012)",
  "key": {"Chemical stability": {"experiment": "Chemical stability", "conditions": "hydrolysis of the linkage to saccharin moiety"}, "Solubility": {"experiment": "Solubility", "assay_type": "physicochemical", "conditions": "relative to original screening hit NCGC00186526"}, "LmPYK": {"target": "LmPYK (Leishmania mexicana, UniProt Q27686)", "experiment": "PYK inhibitor assay", "assay_type": "biochemical", "how_it_was_run": "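Pre-incubation mix held at 25 °C: LmPYK 1.6 U/mL, 0.4 mM PEP, 3.2 U/mL lactate dehydrogenase and 0.2 mM NADH in 50 mM TEA pH 7.2, 100 mM KCl, 3 mM MgCl2, 10% glycerol. Test compound (final 50 µM, from DMSO stock) added last; buffer-only control. Every 20 min […], an aliquot was started with 0.2 mM ADP (final). A340 decrease followed for 2 min. Initial rate expressed as % of control.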"}, "[1]": {"target": "rabbit lactate dehydrogenase (Oryctolagus cuniculus, UniProt P13491)", "experiment": "Inhibition of coupling enzyme lactate dehydrogenase", "assay_type": "biochemical", "conditions": "active-site Lys56"}, "[2]": {"test_system": "four human PYK isoenzymes", "experiment": "Irreversible inhibition of human PYK isoenzymes", "assay_type": "biochemical"}, "[3]": {"target": "Lys335Arg mutant of LmPYK (Leishmania mexicana, UniProt Q27686, K336R)", "experiment": "PYK inhibitor assay with Lys335Arg mutant", "assay_type": "biochemical", "conditions": "50 µM DBS, 0.4 mM PEP, identical assay conditions to wild-type"}, "HsRPYK": {"target": "HsRPYK (Homo sapiens, UniProt P30613)", "sequence (P30613 whole entry)": "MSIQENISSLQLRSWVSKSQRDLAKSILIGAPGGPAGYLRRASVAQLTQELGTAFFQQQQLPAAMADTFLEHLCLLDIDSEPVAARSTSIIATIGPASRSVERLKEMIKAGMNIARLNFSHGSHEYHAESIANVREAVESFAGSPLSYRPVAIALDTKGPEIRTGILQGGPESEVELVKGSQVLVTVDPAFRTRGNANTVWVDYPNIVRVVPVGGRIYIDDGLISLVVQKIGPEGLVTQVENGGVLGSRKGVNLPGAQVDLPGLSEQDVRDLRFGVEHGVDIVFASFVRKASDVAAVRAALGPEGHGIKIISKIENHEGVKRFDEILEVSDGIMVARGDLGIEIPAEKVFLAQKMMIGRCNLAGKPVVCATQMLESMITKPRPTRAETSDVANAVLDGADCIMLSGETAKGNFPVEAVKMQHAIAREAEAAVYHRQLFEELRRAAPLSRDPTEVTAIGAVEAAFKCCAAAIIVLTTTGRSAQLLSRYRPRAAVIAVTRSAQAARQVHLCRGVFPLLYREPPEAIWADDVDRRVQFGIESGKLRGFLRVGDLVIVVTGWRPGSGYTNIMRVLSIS", "experiment": "Inhibition of HsRPYK", "assay_type": "biochemical"}, "wild-type LmPYK": {"target": "wild-type LmPYK (Leishmania mexicana, UniProt Q27686)", "experiment": "qHTS / LmPYK activity assay", "assay_type": "biochemical"}},
  "data": [
    {"smiles": "O=C(O)c1ccc(SC2=NS(=O)(=O)c3ccccc32)cc1", "note": "[DBS, 4-[(1,1-dioxo-1,2-benzothiazol-3-yl)sulfanyl]benzoic acid]", "values": [
      {"measurement": "stability", "setting": "Chemical stability", "value": "improved stability and solubility profiles"},
      {"measurement": "solubility", "setting": "Solubility", "value": "improved stability and solubility profiles"},
      {"measurement": "time to maximal inhibition", "setting": "LmPYK; 50 µM DBS, 25 °C", "value": "~ 250 min"},
      {"measurement": "inhibition at 50 µM", "setting": "LmPYK; read-out: Maximal inhibition", "value": "~80", "unit": "%"},
      {"measurement": "inhibition of rabbit lactate dehydrogenase", "setting": "[1]", "value": "inability of DBS to inhibit"},
      {"measurement": "irreversible inhibition", "setting": "[2]", "value": "irreversibly inhibited"},
      {"measurement": "change in activity over time", "setting": "[3]", "value": "essentially no change in activity over time"},
      {"measurement": "IC50", "setting": "HsRPYK", "value": 8, "unit": "µM"}
    ]},
    {"smiles": "Cc1ccc(C)c(OC2=NS(=O)(=O)c3ccccc32)c1", "note": "[NCGC00186526]", "values": [
      {"measurement": "IC50", "setting": "wild-type LmPYK", "value": 10, "unit": "µM"}
    ]},
    {"smiles": "Cc1ccc(C)c(SC2=NS(=O)(=O)c3ccccc32)c1", "note": "[NCGC00188411]", "values": [
      {"measurement": "stability", "setting": "Chemical stability", "value": "Stable"},
      {"measurement": "IC50", "setting": "wild-type LmPYK", "value": 5, "unit": "µM"}
    ]}
  ]
}
